Key:
[1] = Inhibition of Hedgehog pathway-dependent oxysterol-induced mouse C3 H10T1/2 cell differentiation assessed as alkaline phosphatase production after 72 hrs; assay type: functional, cell-based; settings: C3H 10T1/2, 72 h
Method in brief: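 Murine progenitor C3H10T1/2 cells were induced with oxysterol to differentiate into osteoblasts in culture, and Hh pathway inhibition was taken as the effect on this differentiation. The number of determinations is reported per value.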

[2] = Chemical stability in Bronsted and Lewis acid; assay type: physicochemical
[3] = Chemical stability in simulated gastric fluid after 60 mins; assay type: physicochemical; settings: read-out: Stability
Method in brief: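 Test material incubated in simulated gastric fluid for 60 min; read-out is the percentage of parent compound remaining.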

[4] = Oral bioavailability in CD1 mouse at 5 mg/kg by LC-MS/MS analysis; assay type: ADME, organism-based; settings: in vivo
Method in brief: (§1)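 Hydrochloride salt was dissolved in sterile water for injection containing 30% (w/w) 2-hydroxypropyl-β-cyclodextrin and given to CD-1 mice intravenously and orally. Plasma was sampled at selected time points, proteins were precipitated, and drug levels were quantified by LC-MS/MS.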

[5] = Elimination half life in CD1 mouse at 5 mg/kg, po by LC-MS/MS analysis; assay type: ADME, organism-based; set-up: dose 5 mg/kg, route oral; settings: in vivo, read-out: beta t1/2 (converted); method in brief: as §1
Mus musculus = experiment: Volume of distribution in CD1 mouse at 5 mg/kg, po by LC-MS/MS analysis; assay type: ADME, organism-based; set-up: dose 5 mg/kg, route oral; settings: in vivo; method in brief: as §1

Row | Compound | EC50 [1] [nM] | also measured
1 | CC1=C2C[C@H]3[C@@H](CCC4=CC(=O)CC[C@@]43C)[C@@H]2CC[C@@]2(C1)O[C@@H]1C[C@H](C)CN(CCNC(=O)CCCCCNC(=O)CCc3ccccc3)[C@H]1[C@H]2C | 10 | 
2 | CC1=C2C[C@H]3[C@@H](CCC4=CC(=O)CC[C@@]43C)[C@@H]2CC[C@@]2(C1)O[C@@H]1C[C@H](C)CN(CCOCCO)[C@H]1[C@H]2C | > 1000 | 
3 | C[C@H]1C[C@H]2O[C@]3(CC[C@H]4[C@@H]5CC=C6C[C@@H](O)CC[C@]6(C)[C@H]5C[C@@]45C[C@]53C)[C@H](C)[C@@H]2N(C(=O)OCC2c3ccccc3-c3ccccc32)C1 |  | Stability [2]: Stable
4 | CC1=C2C[C@H]3[C@@H](CCC4=CC(=O)CC[C@@]43C)[C@@H]2CC[C@@]2(C1)O[C@@H]1C[C@H](C)CN[C@H]1[C@H]2C | 200 | remaining at 1 h [3]: 98%
5 | CC1=C2C[C@H]3[C@@H](CCC4=CC(=O)CC[C@@]43C)[C@@H]2CC[C@@]2(C1)O[C@@H]1C[C@H](C)CN(C)[C@H]1[C@H]2C | 400 | 
6 | CC1=C2C[C@H]3[C@@H](CCC4=CC(=O)CC[C@@]43C)[C@@H]2CC[C@@]2(C1)O[C@@H]1C[C@H](C)CN(O)[C@H]1[C@H]2C | 800 | 
7 | CC(=O)N1C[C@@H](C)C[C@H]2O[C@]3(CC[C@@H]4C(=C(C)C3)C[C@H]3[C@H]4CCC4=CC(=O)CC[C@@]43C)[C@H](C)[C@@H]21 | 120 | 
8 | CC1=C2C[C@H]3[C@@H](CCC4=CC(=O)CC[C@@]43C)[C@@H]2CC[C@@]2(C1)O[C@@H]1C[C@H](C)CN(CCCl)[C@H]1[C@H]2C | > 2500 | 
9 | CC1=C2C[C@H]3[C@@H](CCC4=CC(=O)CC[C@@]43C)[C@@H]2CC[C@@]2(C1)O[C@@H]1C[C@H](C)CN[C@H]1[C@H]2C.Cl |  | bioavailability [4]: 80%; half-life [5]: 3.2 h; Vd (Mus musculus): 18 L/kg
10 | CC1=C2C[C@H]3[C@@H](CCC4=CC(=O)CC[C@@]43C)[C@@H]2CC[C@@]2(C1)O[C@@H]1C[C@H](C)CN(Cc3ccccc3)[C@H]1[C@H]2C | > 2000 | 
11 | CC1=C2C[C@H]3[C@@H](CCC4=CC(=O)CC[C@@]43C)[C@@H]2CC[C@@]2(C1)O[C@@H]1C[C@H](C)CN(CCNC(=O)CCc3ccccc3)[C@H]1[C@H]2C | 20 | 
12 | COCCOCCN1C[C@@H](C)C[C@H]2O[C@]3(CC[C@@H]4C(=C(C)C3)C[C@H]3[C@H]4CCC4=CC(=O)CC[C@@]43C)[C@H](C)[C@@H]21 | 400 | 
13 | CC1=C2C[C@H]3[C@@H](CC=C4C[C@@H](O)CC[C@@]43C)[C@@H]2CC[C@@]2(C1)O[C@@H]1C[C@H](C)CN[C@H]1[C@H]2C | > 2500 | 
14 | CC1=C2C[C@H]3[C@@H](CC=C4C[C@@H](O)CC[C@@]43C)[C@@H]2CC[C@]12O[C@@H]1C[C@H](C)CN[C@H]1[C@H]2C [CYCLOPAMINE] | 170 | remaining at 1 h [3]: 60%
15 | C[C@@H]1CN[C@H]2[C@@H](C)[C@@]3(CC[C@H]4[C@@H]5CC=C6C[C@@H](O)CC[C@]6(C)[C@H]5C[C@@]45C[C@]53C)O[C@@H]2C1 [CYCLOPROPYL CYCLOPAMINE] | > 2000 | Stability [2]: Stable

Source: ChEMBL document CHEMBL1142521 (J Med Chem, 2008)
